Screening data (PubChem)
ABCB6 inh 2: ABCB6 transporter inhibitors, primary screen, K562-ABCB6 cells, flow cytometry, MLPCN library; ATP-binding cassette sub-family B member 6 (Homo sapiens), Q9NP58; K562-ABCB6 porphyrin accumulation, 1 h; active compounds read low; fluorescence ratio to DMSO, % at 10 µM; 360,000 tested, 0.19% active; AID 602162, 2011;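 active means fluorescence ratio to DMSO below 75%, the collection mean minus 3 SD; inconclusive means too few cells collected in the well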;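 further: signal is porphyrin accumulated inside mitochondria; lower ratio means ABCB6 inhibition with less porphyrin fluorescence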
pCIP destab: p/CIP-EGFP fusion destabilizers, primary screen, fluorescence, F442A cells; Q05BA5; 16 h; decrease of EGFP signal, % at 10 µM; 290,000 tested, 0.01% active;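 active means EGFP signal decrease of at least 30% at 10 µM or well 3 SD below plate mean, unless failing retest; inactive means the rest, including hits failing retest or dose response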
V-ATPase pHluor: regulators of yeast V-ATPase proton pumping, primary screen, pHLuorin cytosolic pH fluorescence; S. cerevisiae; response, % at 10 µM; 350,000 tested, 0.37% active; AID 504577, 2011; in the data active means response mostly above about 7.3%, no sharp cut-off; inactive means mostly below about 5.4%; further: actives read high
KCC2 mod: KCC2 cotransporter modulators, thallium flux, primary screen, cell-based, HEK293 KCC2, FluoZin-2 fluorescence, MLSMR | Solute carrier family 12 member 5 (Homo sapiens), Q9H2X9 | KCC2 cells, thallium flux FluoZin-2 fluorescence | B-score of Tl+ flux slope (higher = more flux/activation; lower = inhibition) at 10 µM | 190,000 tested, 2.2% active | AID 1456, 2008;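 active means thallium flux slope and its plate-corrected score both differing from the plate sample mean at a set confidence after two filtering rounds, in either direction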;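 further: slope of fluorescence scaled to starting intensity during 10 to 20 s after thallium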
Target sequence (Q9H2X9 whole entry, looked up): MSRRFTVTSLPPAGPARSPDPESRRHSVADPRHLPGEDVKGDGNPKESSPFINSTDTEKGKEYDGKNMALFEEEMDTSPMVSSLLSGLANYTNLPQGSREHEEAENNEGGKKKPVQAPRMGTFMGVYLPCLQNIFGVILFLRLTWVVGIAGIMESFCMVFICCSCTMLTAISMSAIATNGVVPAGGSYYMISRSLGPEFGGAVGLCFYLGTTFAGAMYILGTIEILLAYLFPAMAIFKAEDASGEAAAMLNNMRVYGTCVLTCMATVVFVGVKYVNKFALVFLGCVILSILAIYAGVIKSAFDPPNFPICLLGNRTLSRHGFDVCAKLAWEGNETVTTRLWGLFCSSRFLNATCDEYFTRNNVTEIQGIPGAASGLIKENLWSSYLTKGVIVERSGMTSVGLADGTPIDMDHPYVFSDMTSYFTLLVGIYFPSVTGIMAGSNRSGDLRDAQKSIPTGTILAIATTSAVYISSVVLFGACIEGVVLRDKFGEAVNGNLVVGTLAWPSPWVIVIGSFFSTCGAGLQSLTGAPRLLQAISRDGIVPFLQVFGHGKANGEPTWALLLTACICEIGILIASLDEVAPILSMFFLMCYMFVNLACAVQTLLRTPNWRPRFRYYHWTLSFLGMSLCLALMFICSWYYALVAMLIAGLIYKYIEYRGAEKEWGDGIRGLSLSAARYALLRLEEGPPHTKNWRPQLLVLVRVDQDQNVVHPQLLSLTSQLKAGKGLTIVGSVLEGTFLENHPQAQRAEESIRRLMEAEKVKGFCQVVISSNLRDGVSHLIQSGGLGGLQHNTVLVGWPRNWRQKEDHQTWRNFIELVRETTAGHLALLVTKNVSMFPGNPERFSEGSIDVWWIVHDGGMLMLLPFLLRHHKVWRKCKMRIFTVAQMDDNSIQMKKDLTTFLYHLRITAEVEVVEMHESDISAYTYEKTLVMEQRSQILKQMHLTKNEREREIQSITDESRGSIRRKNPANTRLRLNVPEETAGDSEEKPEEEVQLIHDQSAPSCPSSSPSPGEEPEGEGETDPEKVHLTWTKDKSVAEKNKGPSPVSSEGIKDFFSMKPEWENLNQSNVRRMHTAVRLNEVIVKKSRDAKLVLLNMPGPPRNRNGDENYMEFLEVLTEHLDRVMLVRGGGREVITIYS
Dynein transport: inhibitors of GR-EGFP nuclear translocation, primary screen, dynein cargo transport inhibitor project, imaging, high-content, 3617.4 mouse cells. 220,000 tested, 0.47% active. test concentration mostly 20 µM; stimulated with dexamethasone, 1 µM; active compounds read low. AID 1381, 2008. z-score, hits read low;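 active means plate z-score of nuclear minus cytoplasmic receptor signal below a set negative limit, without overly bright fluorescence or cell loss, cut at about -3.5 in these data, passing the limit was not always enough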;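 further: z-score of nuclear minus cytoplasmic ring GR-EGFP intensity difference per well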
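Buffer or medium: Induction medium lacking tetracycline, stripped serum | Also added: Dexamethasone agonist, 1.0 µM final, for 30 min | Timing: 48 h induction, 1 h compound, 30 min dex at 37 °C | Detection: Formaldehyde fixation, Hoechst nuclear stain, 10x automated fluorescence imaging | Measure: Nuclear versus cytoplasmic GR-EGFP signal, averaged per well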
Dynein confirm: dynein cargo transport inhibitors, GR-EGFP translocation, confirmation, imaging, high-content imaging, GR-EGFP cells. shares compounds with Dynein transport. 3617.4 GR-EGFP nuclear translocation imaging, dexamethasone-induced. calls only at 20 µM. 1,000 tested, 69% active. AID 463116, 2010;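 active means inhibition of receptor movement into the nucleus at or above a set limit in both runs, with normal cell brightness and cell count; inconclusive means limit reached in only one run, brightness and count normal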;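 further: dexamethasone at 1 µM final in well for 30 min; nuclear minus cytoplasmic GR-EGFP mean intensity difference in channel 2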
Large screens that a line does not name were inactive (follow-up assays come after a bar, where shown). Shown is part of a subset that was picked to be rich in hits.

O=c1[nH][nH]c2c1[C@H](c1ccc(Cl)cc1)O[C@H](C1CCCCC1)C2	none (no result: pCIP destab, V-ATPase pHluor, KCC2 mod, Dynein transport)
O=c1nc2n(c3ncccc13)CCCCC2	none (no result: KCC2 mod)
O=C(C1CCC(Cn2c(=S)[nH]c3ccccc3c2=O)CC1)N1CCN(c2ccccc2)CC1 (stereo not drawn)	none (no result: pCIP destab)
Cc1nc(NC(=O)CSc2nnc(-c3ccc4c(c3)OCO4)o2)c(Cl)cc1Cl	none
COc1cccc(NC(=O)c2cccc(N3C(=O)C4CCC(C)CC4C3=O)c2)c1 (stereo not drawn)	none (no result: KCC2 mod, Dynein transport)
Nc1ncnc(Sc2ncccn2)c1[N+](=O)[O-]	Dynein transport -5.1 | Dynein confirm inconclusive
COc1ccc(-c2nc(C#N)c(NCCc3ccccc3)o2)cc1	none
CCC1(C)CC2(CCCN(CCC(=O)c3ccccc3)C2)CCO1 (stereo not drawn)	Dynein transport -3.8 | Dynein confirm inactive
O=[N+]([O-])c1ccc(C=Nc2ccc(Cl)c([N+](=O)[O-])c2)s1	V-ATPase pHluor 145, Dynein transport -5.6 | Dynein confirm active
CCOC(=O)C(C(=O)OCC)C(C(=O)OCC)N1CCOCC1 (stereo not drawn)	V-ATPase pHluor 12, Dynein transport -4.6 | Dynein confirm active
CC(=O)OCCCNc1cc(Sc2ccc(Cl)cc2)c2nonc2c1[N+](=O)[O-]	Dynein transport -4.8 | Dynein confirm active
NC(=S)Nc1nccc(-c2cccs2)n1	none
CCn1cc(S(=O)(=O)NC2CCCCC2)cn1	none (no result: KCC2 mod, Dynein transport)
Cc1ccc(C2=NOC(=O)/C2=C\c2ccc(C)o2)cc1	Dynein transport -5.7 | Dynein confirm active
O=C(NC1CCCC1)C(c1ccc(Cl)cc1)N(Cc1ccc(F)cc1)C(=O)CCl (stereo not drawn)	Dynein transport -5.3 | Dynein confirm active
CC(C)(C)n1ncc2c(=O)n(CC(=O)N3CCCC3)cnc21	none
CCC(=O)Nc1ccc(/C=C(\C(C)=O)C(=O)c2ccccc2)cc1	Dynein transport -4.1 | Dynein confirm active
O=C(NNS(=O)(=O)c1ccc(Cl)cc1)c1sccc1-n1cccc1	none (no result: KCC2 mod)
CCCCNC(=O)c1onc(CSc2ccccn2)c1C(=O)NCCCC	none (no result: pCIP destab, KCC2 mod, Dynein transport)
O=C(/C=C/c1cccnc1)/C=C/c1cccnc1	Dynein transport -6.44 | Dynein confirm active
CCN(CC(=O)Nc1cccc(OC)c1)C(=O)C1CC(=O)N(Cc2ccccc2Cl)C1 (stereo not drawn)	none (no result: pCIP destab, V-ATPase pHluor, KCC2 mod, Dynein transport)
O=C(Nc1nnc(CCc2ccccc2)s1)c1ccccc1F	none (no result: KCC2 mod, Dynein transport)
CCN(Cc1ccccc1)S(=O)(=O)CCNC(=O)c1ccccc1	none (no result: pCIP destab, KCC2 mod, Dynein transport)
CCN(CC(=O)Nc1c(F)cccc1F)C(=O)c1nc2nccc(C)n2n1	none (no result: pCIP destab, KCC2 mod, Dynein transport)
C=CS(=O)(=O)c1sc(Cl)c(N2CCOCC2)c1[N+](=O)[O-]	KCC2 mod -3.6, Dynein transport -4.3 | Dynein confirm active
C(=Cc1cccnc1)c1ccncc1	none (no result: pCIP destab, KCC2 mod, Dynein transport)
CC1(C)CC(N=c2cc(-c3ccccc3)oc3ccc(Cl)cc23)CC(C)(C)N1	Dynein transport -3.52 | Dynein confirm inactive
CCC1CCCCN1CCCNC(=O)c1ccc(CS(=O)(=O)c2ccc(Br)cc2)o1 (stereo not drawn)	none (no result: KCC2 mod, Dynein transport)
O=C(OCc1cccc(C(F)(F)F)c1)c1cc(S(=O)(=O)N2CCOCC2)ccc1F	none (no result: pCIP destab, KCC2 mod, Dynein transport)
C/C(=N\NC(=O)c1nc2ccccn2c1C)c1ccco1	none
COc1ccc([N+](=O)[O-])c(S(=O)(=O)c2ccc(Cl)cc2)n1	Dynein transport -4.9 | Dynein confirm active
O=C(c1ccc(Cl)cc1)c1c[nH]c(C(=O)C(Cl)(Cl)Cl)c1	Dynein transport -3.69 | Dynein confirm active
O=S(=O)(c1ccc(NCc2ccccc2)cc1)N1CCOCC1	none (no result: KCC2 mod, Dynein transport)
CC(/C=C/c1ccc2c(c1)OCO2)=N/NC(=O)c1ccncc1	none
N#Cc1c(Cl)c(Cl)c2nnc(-c3ccc(Br)cc3)n2c1Cl	Dynein transport -6.28 (no result: ABCB6 inh 2, V-ATPase pHluor) | Dynein confirm active
CCOc1cc(/C=C2/COc3ccccc3C2=O)ccc1OCC(=O)N(C)C	Dynein transport -3.6 | Dynein confirm active
COc1cccc(-c2ccc3c(c2)O[C@@H](CN(C)C(=O)C2CCOCC2)[C@H](C)CN([C@H](C)CO)S3(=O)=O)c1	none (no result: pCIP destab, KCC2 mod, Dynein transport)
CCOC(=O)C1CCN(C(=O)Nc2ccc3nc(-c4ccco4)c(-c4ccco4)nc3c2)CC1	Dynein transport -4.5 | Dynein confirm inactive
CCOc1ccccc1OCC(=O)OCC(=O)c1c(C)[nH]c2ccccc12	none (no result: pCIP destab, KCC2 mod, Dynein transport)
O=[N+]([O-])c1cc(S(=O)(=O)N2CCCCCC2)ccc1F	Dynein transport -4.4 | Dynein confirm active
CCCN1C(=O)/C(=C\c2ccncc2)SC1=Nc1ccccc1	Dynein transport -4.4 | Dynein confirm inactive
Cc1cc(NS(=O)(=O)c2c(C)c(C)cc(C)c2C)no1	none (no result: KCC2 mod, Dynein transport)
CC(=O)Nc1cccc(C(=O)/C=C/c2cccs2)c1	Dynein transport -3.7 | Dynein confirm active
CN(C)CCCN(C(=O)COc1ccccc1)c1nc2ccc(F)cc2s1	none
Cc1ccc(OCCOC(=O)CCc2nc3ccccc3c(=O)[nH]2)cc1	none
Cc1oc(-c2ccccc2)cc1C(=O)Nc1cccc(/C=C\C(=O)O)c1	none
Cc1ccccc1-n1nnnc1Sc1nnnn1-c1ccccc1	Dynein transport -5.07 | Dynein confirm active
COc1cccc(/C=C/C(=O)c2cccc([N+](=O)[O-])c2)c1	Dynein transport -4.5 | Dynein confirm active
O=C(NCc1cccnc1)/C(=C\c1ccc(-c2ccc(Cl)c(Cl)c2)o1)S(=O)(=O)c1ccccc1	Dynein transport -4.2 | Dynein confirm active
CCCCNC1C(CC)C(CCC)C(C#N)(C#N)C1(C#N)C#N (stereo not drawn)	Dynein transport -3.63 | Dynein confirm active
O=C(/C=C/c1ccc(Cl)cc1)c1cccnc1	Dynein transport -5.09 | Dynein confirm active
COc1cc(S(=O)(=O)NCCCN2CCOCC2)ccc1-n1cnnn1	none
CCC(=O)OCCNc1cc(SCCC(=O)OC)c2nonc2c1[N+](=O)[O-]	Dynein transport -5.62 | Dynein confirm active
O=C(/C=C/c1ccccc1Cl)c1cccnc1	Dynein transport -4.21 | Dynein confirm active
CC(C)C(NC(=O)c1ccc(Cl)cc1)C(=O)NC1=NCCS1 (stereo not drawn)	none
CC1(C(=O)NS(=O)(=O)c2cccc(C#N)c2)CCN1C(=O)CCC1CCCC1 (stereo not drawn)	none (no result: pCIP destab, V-ATPase pHluor, KCC2 mod, Dynein transport)
Cc1ccsc1/C=C/C1=Cc2c(sc(NC(=O)CSc3n[nH]c(N)n3)c2C#N)C(C)(C)C1	Dynein transport -3.6 | Dynein confirm inactive
COc1ccc(CCNC(=O)CSc2nnc(-c3cccc(C)c3)o2)cc1OC	none
Nc1nc2ccc(S(=O)(=O)N3CCCCC3)cc2s1	Dynein transport -4.1 | Dynein confirm inactive
CC(=O)N1/C(=C/c2ccc(N(C)C)cc2)C(=O)c2ccccc21	Dynein transport -5.8 | Dynein confirm active
Cc1ccccc1-c1cccc([C@@H]2C[C@H]3CN(Cc4cccnc4)C(=O)[C@]34CCCN24)c1	none (no result: KCC2 mod)
